In PubChem BioAssay:
Records with an inconclusive call do not appear.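 Rule for the calls, unless noted: active = viability at or below 27.92% in each of two runs, the all-compound median minus 4 SD; inconclusive = no clear call, values can overlap the other calls; inactive = the rest.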

Assays:
[1] = S. cerevisiae growth inhibition in permissive medium (OD615), pilot counter-assay for S. cerevisiae lifespan shortening project, permissive growth control (AID 705;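 active = growth inhibition above 25% in both replicates, a cutoff set 3 SD above the mean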); conditions: OD615, 24 h, at 10 µM, active compounds read high
Summary of the method: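 Material: engineered DeaD yeast; Compound: one dose 10 µM, DMSO 0.25% final; Detection: absorbance (optical density) at 615 nm; Buffer or medium: permissive raffinose/galactose medium; Timing: 24 h exposure, 30 °C.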

[2] = S. cerevisiae growth inhibition in restrictive medium, OD615, pilot screen, restrictive growth control, yeast lifespan reduction project (AID 706;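 active = growth inhibition above a set limit, 3 SD over mean compound inhibition, in both replicates, cut at about 43% in these data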;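 note: modified DeaD lifespan yeast strain shifted to restrictive glucose medium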); conditions: OD615, 48 h, at 10 µM, active compounds read high
Summary of the method: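 Buffer or medium: restrictive glucose medium (CSMM-D); test system: modified S. cerevisiae; doses: single dose of 10 µM compound final, 0.25% DMSO; schedule: 48 h compound exposure at 30 °C; detection: absorbance (optical density) measured at 615 nm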

[3] = doxorubicin toxicity protection in MRP-1 cells – H69AR cells, CellTiter-Glo, duplicate, MRP-1 activator project, pilot screen (AID 807;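 active = viability increase at or above a cutoff of the median across tested compounds plus 3 SD, cut at about 8.5% in these data, passing the limit was not always enough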;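 note: compound pretreatment 18-22 h then 72 h combined with doxorubicin; 0% = doxorubicin alone and 100% = vehicle without doxorubicin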); conditions: H69AR viability with doxorubicin, CellTiter-Glo luminescence; at 10 µM; active compounds read high
[4] = viability of HCT116 without oncogenic beta-catenin – human colon tumor cells, pilot screen (AID 823;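 active = cell viability at or below a set limit in both duplicate runs, the limit being the all-compound median minus 4 SD, cut at about 23% in these data, passing the limit was not always enough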;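 note: 0% = wells killed by 20 µM Hyamine and 100% = untreated DMSO cell wells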); conditions: HCT116 beta-catenin knockout viability, CellTiter-Glo, 60 h; at 10 µM; active compounds read low
[5] = viability of PTEN-null HCT116 cells – cell-based, HCT116 clonal line, CellTiter-Glo, pilot screen (AID 824); conditions: HCT116 PTEN-deleted viability, 60 h, at 10 µM, active compounds read low;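 note: 0% = 20 µM Hyamine control and 100% = vehicle cell control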
[6] = RAM pathway blockade in budding yeast – dse1pr::URA3 reporter, 5-FOA selection, pilot screen (AID 869;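 active = inhibition over a set limit, the all-compound mean plus 3 SD, in both replicate runs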;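 note: 0% = DMSO wells with no growth and 100% = 10 µM 1-NA-PP1 with full growth; RAM network block rescues cells from 5-FOA so hits raise OD615 growth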); conditions: S. cerevisiae dse1pr::URA3 5-FOA growth, OD615, 2 d; at 10 µM; active compounds read high; strain carries analog-sensitive mutant Cbk1 kinase
[7] = RAM signaling pathway blockade in yeast – S. cerevisiae, Pdr1DBD-CYC8 efflux-inhibited sensitized strain, primary screen (AID 1298;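 active = RAM network inhibition above 8.4% in each of two replicates, 3 SD over the compound average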;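 note: 0% = DMSO untreated cells without growth and 100% = 10 µM 1-NA-PP1 full growth; higher means more yeast growth rescued from 5-FOA killing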); conditions: S. cerevisiae cbk1-as DSE1-URA3 strain, 5-FOA growth OD615, 2 d; at 50 µM; active compounds read high

COc1ccc(NC(=O)C2CCCN(S(=O)(=O)c3cccc4cccnc34)C2)c(OC)c1 (stereo unspecified)
inactive: growth inhibition [1] -9.1% | growth inhibition [2] -2.73% | viability increase [3] -2.29% | viability [4] 70.4% | viability [5] 70.7% | inhibition [6] 1.19% | RAM network inhibition [7] 9.52%

Cn1c(Cn2c(=O)sc3ccccc32)nnc1SCc1cccnc1
inactive: growth inhibition [1] -3.75% | growth inhibition [2] 2.86% | viability increase [3] -1.44% | viability [4] 96.6% | viability [5] 97.1% | inhibition [6] 1.83% | RAM network inhibition [7] 5.33%

O=c1c(/C=N/O)c(Nc2ccccc2)nc2ccccn12
inactive: growth inhibition [1] -10.8% | growth inhibition [2] 10.2% | viability increase [3] -6.27% | viability [4] 93.8% | viability [5] 76.5% | inhibition [6] 0.56% | RAM network inhibition [7] 4.18%

Nc1sc2c(c1C(=O)NC1CCS(=O)(=O)C1)CCCC2 (stereo unspecified)
inactive: growth inhibition [1] -5.31% | growth inhibition [2] -3.38% | viability increase [3] 0.13% | viability [4] 93.3% | viability [5] 99.1% | inhibition [6] 1.67% | RAM network inhibition [7] 3.3%

CCOC(=O)C1=C(Nc2cccc(Cl)c2)OCC1=O
inactive: growth inhibition [1] -17.9% | growth inhibition [2] 3.65% | viability increase [3] -1.85% | viability [4] 102% | viability [5] 99% | inhibition [6] 2.21% | RAM network inhibition [7] 4.51%

CC(=O)Nc1cccc(N(C)C)c1
inactive: growth inhibition [1] 3.45% | growth inhibition [2] 5.4% | viability increase [3] -0.76% | viability [4] 96.1% | viability [5] 105% | inhibition [6] 1.44% | RAM network inhibition [7] 1.55%

CCOc1ccc(-n2c(Cc3cc(=O)[nH]c(=O)[nH]3)nnc2SCC(=O)OC)cc1
inactive: growth inhibition [1] -2.32% | growth inhibition [2] 3.42% | viability increase [3] 1.38% | viability [4] 104% | viability [5] 97.3% | inhibition [6] 2.62% | RAM network inhibition [7] 0.78%

Cn1nnnc1P(=O)(c1ccccc1)c1ccccc1
inactive: growth inhibition [1] 0.165% | growth inhibition [2] 0.5% | viability increase [3] 0.85% | viability [4] 103% | viability [5] 102% | inhibition [6] 0.995% | RAM network inhibition [7] 1.32%

O=C(Nc1ccccc1Cl)N1CCN(c2ccc3nnc(-c4ccccc4)n3n2)CC1
inactive: growth inhibition [1] 6.99% | growth inhibition [2] 29.4% | viability increase [3] -4.19% | viability [4] 79.4% | viability [5] 74.8% | inhibition [6] 0.435% | RAM network inhibition [7] 2.07%

O=C(CSc1nc2c(cnn2-c2ccc(F)cc2)c(=O)[nH]1)N1CCOCC1
inactive: growth inhibition [1] -14.2% | growth inhibition [2] -19.8% | viability increase [3] -3.32% | viability [4] 96.7% | viability [5] 91.4% | inhibition [6] 3.16% | RAM network inhibition [7] 6.85%

Cc1sc2nc3ccc(N4CCCC4)nn3c(=O)c2c1C
inactive: growth inhibition [1] -0.905% | growth inhibition [2] 18.9% | viability increase [3] -2.12% | viability [4] 70.1% | viability [5] 75% | inhibition [6] 0.845% | RAM network inhibition [7] 2.93%

COc1ccc(N2CCCCn3c2nc2c3c(=O)[nH]c(=O)n2C)cc1
inactive: growth inhibition [1] -18.4% | growth inhibition [2] -15.6% | viability increase [3] -2.97% | viability [4] 90.3% | viability [5] 90.9% | inhibition [6] 1.88% | RAM network inhibition [7] 2.42%

O=c1[nH]c2ccccc2n1Cc1ccc(F)cc1
inactive: growth inhibition [1] -5.88% | growth inhibition [2] -4.46% | viability increase [3] 1.93% | viability [4] 96.6% | viability [5] 92.4% | inhibition [6] 1.71% | RAM network inhibition [7] -0.05%

CCOC(=O)c1c(C2CCN(C(=O)OCC)CC2)nc2ccccn12
inactive: growth inhibition [1] -9.71% | growth inhibition [2] -12.6% | viability increase [3] -1.79% | viability [4] 95.4% | viability [5] 88.7% | inhibition [6] 2.99% | RAM network inhibition [7] 2.43%

CCN1CCN(c2cc(C)c3cc(NC(=O)c4ccncc4)ccc3n2)CC1
inactive: growth inhibition [1] -8.8% | growth inhibition [2] 1.77% | viability increase [3] -4.96% | viability [4] 82.6% | viability [5] 79.5% | inhibition [6] 1.46% | RAM network inhibition [7] 1.77%

O=C(c1ccc(CS(=O)(=O)c2ccc(Br)cc2)o1)N1CCN(c2ccccn2)CC1
inactive: growth inhibition [1] -5.91% | growth inhibition [2] -14.9% | viability increase [3] -3.76% | viability [4] 98.8% | viability [5] 84.4% | inhibition [6] 1.34% | RAM network inhibition [7] 4.8%

O=C(CSc1nc2cc(Cl)ccc2s1)c1ccco1
inactive: growth inhibition [1] -10.9% | growth inhibition [2] 11.2% | viability increase [3] -4.44% | viability [4] 95% | viability [5] 93.8% | inhibition [6] -0.07% | RAM network inhibition [7] -1.19%

CCN(c1ccccc1)S(=O)(=O)c1ccc(N)cc1
inactive: growth inhibition [1] -4.66% | growth inhibition [2] -1.86% | viability increase [3] -1.02% | viability [4] 94.5% | viability [5] 98.1% | inhibition [6] 2.56% | RAM network inhibition [7] 2.68%
